Bioassay records from PubChem BioAssay.
PP5 primary – PP5 phosphatase inhibitors, primary screen, biochemical, fluorescence; inhibition, % at 6.7 µM; purified PP5c, OMFP substrate fluorescence; Serine/threonine-protein phosphatase 5 (Homo sapiens), P53041; 320,000 tested, 0.18% active;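 active = inhibition above the campaign's mean inhibition across all tested compounds plus 3 SD, cut at about 9.5% in these data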;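 also: 0% = DMSO only and 100% = 100 µM cantharidin control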
Target sequence (P53041 whole entry, looked up): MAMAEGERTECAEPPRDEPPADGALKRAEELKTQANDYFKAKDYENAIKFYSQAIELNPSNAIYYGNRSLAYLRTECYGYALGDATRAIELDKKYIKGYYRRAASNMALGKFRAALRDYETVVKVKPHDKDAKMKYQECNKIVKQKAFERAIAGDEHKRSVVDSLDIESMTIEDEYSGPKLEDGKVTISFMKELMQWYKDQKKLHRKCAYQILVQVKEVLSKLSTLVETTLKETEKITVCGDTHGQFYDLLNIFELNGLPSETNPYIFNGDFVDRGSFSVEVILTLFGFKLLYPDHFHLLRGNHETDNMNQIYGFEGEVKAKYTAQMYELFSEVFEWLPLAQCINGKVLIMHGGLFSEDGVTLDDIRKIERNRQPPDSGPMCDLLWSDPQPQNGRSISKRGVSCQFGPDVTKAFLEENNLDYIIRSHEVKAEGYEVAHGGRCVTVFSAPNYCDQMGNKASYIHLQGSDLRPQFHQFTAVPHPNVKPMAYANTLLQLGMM
procasp7 counter – procaspase-7 activators, primary screen, counter-screen for procaspase-3 activator project, biochemical, absorbance, HTS, human; AID 463210, 2010; Caspase-7 (Homo sapiens), P55210; recombinant procaspase-7, Ac-DEVD-pNA absorbance 405 nm; D23A/D198A/D206A triple mutant, cannot self-cleave; scale: DMSO 0, 5 µM enzyme 100; 330,000 tested, 0.093% active; activation, % at 8.5 µM;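 active = percent activation above the screen-wide mean plus 3 SD, cut at about 25% in these data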
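signal = Epi-absorbance of released pNA at 405 nm, two timepoints | assay system = Uncleavable procaspase-7 mutant enzyme | reagent = Ac-DEVD-pNA substrate, 400 µM as added | times = 1 h enzyme–compound preincubation and 2 h substrate reaction, both 25 °C | benchmarks = low DMSO alone, high DMSO plus 5 µM PC-7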
PP1 inh – PP1-alpha phosphatase inhibitors, primary screen, counter-screen for PP5 inhibitor project, biochemical, fluorescence, OMFP substrate, single point; Serine/threonine-protein phosphatase PP1-alpha catalytic subunit (Homo sapiens), P62136; purified PP1alpha; inhibition, % at 6.7 µM; 320,000 tested, 0.9% active; AID 2235, 2010;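 active = inhibition above the mean inhibition of all tested compounds plus 3 SD, computed separately for each screening campaign, cut at about 15% in these data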
proCasp3 act – activators of human procaspase-3 D3A mutant, primary screen, biochemical, absorbance, PC-3 D3A mutant, single concentration; 330,000 tested, 0.11% active; recombinant procaspase-3 D3A, Ac-DEVD-pNA absorbance 405 nm; Caspase-3 (Homo sapiens), P42574; activation, % at 8.5 µM;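 active = activation above the mean of all tested compounds plus 3 SD, cut at about 21% in these data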;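 also: 0% = DMSO alone and 100% = DMSO wells spiked with extra 5 µM PC-3 D3A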
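Evaluation: percent activation relative to control range; Material: Procaspase-3 D3A mutant, all three cleavage aspartates alanine; Compound: single dose, 8.5 µM nominal compound, 0.8% DMSO; Replication: one well per compound; Signal: absorbance at 405 nm, 0 and 120 min; Schedule: 1 h preincubation plus 2 h reaction at 25 °C.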
PP1 inh confirm – PP1 phosphatase inhibitors, confirmation, biochemical, fluorescence, OMFP substrate, triplicate. shares compounds with PP1 inh. purified PP1alpha. inhibition, % at 6.7 µM. 1,900 tested, 52% active. AID 2358, 2010;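 active = mean PP1 inhibition above a set limit taken from the earlier primary screen, cut at about 15% in these data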
PP5 inh counter – PP5 phosphatase inhibition by PP1 hits, confirmation, counter-screen for PP1 inhibitor project, biochemical, fluorescence, triplicate. shares compounds with PP1 inh. purified PP5c, OMFP fluorescence. inhibition, % at 6.7 µM. 1,900 tested, 4% active;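 active = mean PP5 inhibition over triplicate wells above about 9.5% taken from the earlier PP1 screen, limit read from the data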
The depositor's hits bear a star; . = no result given. Sampled rows, rich in hits. Any-hit rate of the full collection: about 1.2%.

SMILES	PP5 primary	procasp7 counter	PP1 inh	proCasp3 act	PP1 inh confirm	PP5 inh counter
O=C(Nc1nnc(-c2ccccn2)o1)c1cccc(Cl)c1	-2	10	25*	-2	5	-3
COc1cccc(-c2cc3nc(-c4ccccc4)cc(=O)n3[nH]2)c1	2	-3	21*	4	23*	1
C#CCn1c(=NC(=O)c2ccc(S(=O)(=O)N3CCc4ccccc4C3)cc2)sc2cc(S(N)(=O)=O)ccc21	-1	5	26*	6	28*	-4
CC(OC(=O)Cc1c[nH]c2ccccc12)C(=O)NC1CCCCC1C (stereo unspecified)	6	2	-1	4	.	.
O=C(O)c1cccc(N2C(=O)c3ccc(C(=O)c4cccc([N+](=O)[O-])c4)cc3C2=O)c1	1	10	-6	6	.	.
COc1ccc(CCNC(=O)Cn2cnc3c(cnn3-c3ccccc3Cl)c2=O)cc1OC	2	-3	-1	12	.	.
CCOC(=O)c1c(NC(=O)COC(=O)c2ccc(NC(=O)CC#N)cc2)sc(C(=O)NC)c1C	-2	-6	20*	6	11	-4
O=C1CCC(=O)N1c1ccc(-c2nc3ccccc3s2)cc1	1	-6	1	0	.	.
Cc1cc(C)c2nc(N3CCN(C(=O)c4ccco4)CC3)sc2c1	2	4	-1	0	.	.
O=C(COc1ccc2c3c(c(=O)oc2c1)CCCC3)N1C[C@H]2C[C@@H](C1)c1cccc(=O)n1C2	2	-5	30*	-1	30*	-7
CCc1nnc(NC(=O)c2ccc(S(=O)(=O)N(CCOC)CCOC)cc2)o1	1	0	4	-11	.	.
O=C(Nc1nc(-c2ccccn2)cs1)c1ccc(F)c(S(=O)(=O)N2CCOCC2)c1	7	-17	30*	-8	37*	2
COc1cccc(NC(=O)c2cc(-c3ccco3)nc3ccccc23)c1	0	-12	18*	-5	3	0
NS(=O)(=O)c1ccc(NC(=O)COC(=O)c2cc([N+](=O)[O-])ccc2Cl)cc1	1	4	1	0	.	.
COc1ccc2[nH]c(C)cc(=O)c2c1	-3	5	-2	-1	.	.
CCCOc1ccc(/C(O)=C2/C(=O)C(=O)N(c3ccccn3)C2c2ccc(OC)cc2)cc1C (stereo unspecified)	-1	-36	31*	-15	23*	-3
CN(Cc1ccccn1)C(=O)C1CCC(=O)N(Cc2cccc(F)c2)C1 (stereo unspecified)	0	-20	24*	-7	-2	-3
O=C(Cc1ccccc1)Nc1ccc(N2CCCC2)cc1	4	8	25*	-8	-11	-1
CC(=O)N1CCN(C(=O)C(Cc2c[nH]c3ccccc23)NC(=O)c2ccccc2Cl)CC1 (stereo unspecified)	3	-5	-2	7	.	.
CCCCNc1c(-c2ccc(OC)c(SC3CCCCC3)c2)nc2cnccn12	5	-2	26*	-6	17*	4
COc1ccc(C2(c3ccc(OC)cc3)NC(=O)N(CC(=O)Nc3cc(C)ccc3OC)C2=O)cc1	2	6	2	1	.	.
CCCC(=O)NC(=S)Nc1ccc(S(=O)(=O)N2CCc3ccccc32)cc1	3	-1	2	4	.	.
N#CC1=C2SC=C(c3ccc(Br)cc3)N2CCCC1=O	2	5	3	-7	.	.
O=C(NCc1ccco1)/C(=C/c1ccc([N+](=O)[O-])cc1)NC(=O)c1ccco1	0	4	-1	8	.	.
COc1ccccc1C(=O)NC(=O)COC(=O)c1cc[n+]([O-])cc1	-1	7	-8	5	.	.
SMILES	PP5 primary	procasp7 counter	PP1 inh	proCasp3 act	PP1 inh confirm	PP5 inh counter
COc1cccc(OC)c1C(=O)Nc1ccc(N2CCCC2)cc1	2	3	28*	-3	-3	-4
CC(C)(C)OC(=O)C[C@@H]1C/C=C\C[C@@H](CC(=O)N(CCO)Cc2ccccc2)C(=O)N[C@@H](c2ccccc2)COC1=O	.	5	.	-2	.	.
O=C(NCc1cccc(OC(F)(F)F)c1)c1ccc2c(c1)S(=O)(=O)c1cc(Cl)ccc1C2=O	.	-12	.	4	.	.
O=C(O)c1ccc(N/N=C/c2ccc(-c3cc(Cl)ccc3Cl)o2)cc1	-1	-36	18*	-13	19*	-3
CCOC(=O)C1CCCN(c2ccc(NC(=O)c3snc4c(=O)[nH]cnc34)cc2)C1 (stereo unspecified)	-1	3	23*	2	26*	-1
COc1ccc(Nc2nc(N3CCCCC3)c3ccccc3n2)cc1	3	-3	21*	3	3	3
O=C(CSc1nc2ccc(NC(=O)CSc3nnnn3Cc3ccccc3)cc2s1)Nc1ccccc1	-1	8	22*	-2	8	-7
CCCCCCCCCCCCCCCC[N+](C)(C)CC	3	-2	20*	-13	-11	2
O=c1[nH]c(N/N=C/c2cc3c(cc2[N+](=O)[O-])OCO3)nc2ccccc12	-1	3	-4	-6	.	.
COc1ccc(/C=C2\SC(=O)N(CC(=O)NNC(=O)c3ccccc3O)C2=O)cc1	1	12	18*	8	23*	-5
CCN(CC)N=Nc1ccc(S(=O)(=O)Nc2nc(C)cc(C)n2)cc1	2	3	2	1	.	.
C#CCOCCOCCOCCNc1nc(N2CCN(C(=O)CCCCCCCCCCNC(=O)Cn3cc(CCCCCN)nn3)CC2)nc(N2CCN(C(=O)CCCCCCCCCCNC(=O)Cn3cc(CCCCCN)nn3)CC2)n1	0	-2	33*	-3	9	-6
N#Cc1ccc(C23CC4(C2)[C@H](CN(P(=O)(c2ccccc2)c2ccccc2)[C@@H]4c2ccccc2)C3c2ccc(Cl)nc2)cc1 (stereo partly specified)	4	12	18*	2	6	4
O=C(CCN1C(=O)/C(=C/C=C/c2ccccc2)SC1=S)Nc1cccnc1	-1	-8	20*	2	13	-2
Cc1ccccc1NC(=O)C1C2CCC(O2)C1C(=O)O (stereo unspecified)	63*	-2	51*	-2	32*	41*
COc1ccc(Cl)cc1NC(=O)CN(C)C(=O)c1cccc2cccnc12	.	6	.	6	.	.
O=C(/C=C/c1cn(-c2ccccc2)nc1-c1ccccc1)Nc1ccc(C(=O)O)cc1	4	-4	19*	-5	9	4
Cc1ccn2c(Nc3ccc4c(c3)OCO4)c(-c3ccccn3)nc2c1	4	-5	28*	0	47*	-2
CC(=O)c1cccc(NC(=O)c2cc(-c3ccco3)nc3ccccc23)c1	0	2	2	-6	.	.
COc1ccc(Nc2nc(Nc3ccc(OC)cc3)nc(-n3[nH]c(=O)c(C)c3C)n2)cc1	1	11	23*	6	23*	-1
